This is an account of results in ChEMBL document CHEMBL1131493, “Inhibitors of farnesyl protein transferase. 4-Amido, 4-carbamoyl, and 4-carboxamido derivatives of 1-(8-chloro-6,11-dihydro-5H-benzo[5,6]- cyclohepta[1,2-b]pyridin-11-yl)piperazine and 1-(3-bromo-8-chloro-6,11- dihydro-5H-benzo[5,6]cyclohepta[1,2-b]pyridin-11-yl)piperazine” (J Med Chem, 1998).

Data set [1] relates to Mus musculus. The data set can be described thus: In vivo antitumor efficacy in nude mice by injecting a dose of 25 mg/kg, as HCl salt in solution, perorally and the total drug exposure was determined (0-24hr). Type of data set: ADME, organism-based. More on the design: time < 24 hr, dose 25 mg/kg, route oral. The following applies: po.
A short description of data set [2]: Oral bioavailability in mouse (nude) (dose 25 mg/kg i.v.). Type of data set: ADME, organism-based. The following applies: in vivo.
The nature of data set [3]: In vivo antitumor efficacy in cynomolgus monkeys by injecting a dose of 25 mg/kg, as HCl salt in saline solution, perorally and the total drug exposure was determined (0-8 hr). Type of data set: ADME, organism-based, Macaca fascicularis. Also noted: time < 8 hr, dose 25 mg/kg, route oral. The following applies: cynomolgus monkey, po. In a few lines: (§1)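 Cynomolgus monkeys; hydrochloride salt in saline iv, or compound given po (as hydrochloride, as micronized free base in corn oil, or as hydrochloride in 0.4% methyl cellulose, depending on compound).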

The nature of data set [4]: Oral bioavailability in mouse (nude) (dose of 25 mg/kg). Type of data set: ADME, organism-based. The following applies: in vivo. The method in brief: (§2)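 Serum pharmacokinetics in nude mice or cynomolgus monkeys after oral (po) or iv dosing. Compounds were given as hydrochloride salts in 20% HPβCD unless otherwise noted. Other formulations were the hydrochloride salt in saline, the micronized free base in 20% HPβCD or corn oil (po) with saline for iv, or the hydrochloride salt in 0.4% methyl cellulose (po).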

A short description of data set [5]: In vivo antitumor efficacy in nude mice by injecting a dose of 25 mg/kg, as HCl salt in saline solution, iv and the total drug exposure was determined. Type of data set: ADME, organism-based. More on the design: dose 25 mg/kg, route intravenous. The following applies: mouse.
Data set [6] addresses geranylgeranyltransferase type-I (Rattus norvegicus, UniProt P53610+Q04631). The data set can be described thus: Inhibition of rat Geranylgeranyl transferase (GGPT). Type of data set: protein-complex assay.
Data set [7] in a line: In vivo antitumor efficacy in nude mice by injecting a dose of 25 mg/kg, as HCl salt in solution, iv and the total drug exposure was determined. (0-24hr). Type of data set: ADME, organism-based. More on the design: time < 24 hr, dose 25 mg/kg, route intravenous. The following applies: mouse.
Data set [8] in a line: (§3) Maximal plasma concentration in nude mice after 25 mg/kg oral dose. Type of data set: ADME, organism-based. The following applies: mouse. More on the design: dose 25 mg/kg, route oral.
Data set [9] can be described thus: In vivo antitumor efficacy in nude mice by injecting a dose of 25 mg/kg, as HCl salt in saline solution, iv and the serum half-life was determined. Type of data set: ADME, organism-based. More on the design: dose 25 mg/kg, route intravenous. The following applies: mouse.
Data set [10] can be described thus: as §3. Type of data set: ADME, organism-based. More on the design: dose 25 mg/kg, route oral. The following applies: mouse. This is another data set of the same source.
A further data set deals with Cynomolgus monkey. As to the kind of experiment: In vivo antitumor efficacy in cynomolgus monkeys by injecting a dose of 10 mg/kg, as HCl salt in saline solution, perorally and the duration of action was reported. Type of data set: ADME, organism-based, Macaca fascicularis. More on the design: dose 10 mg/kg, route oral. The following applies: po. The method in brief:
as §1

Data set [11] has as its system Mus musculus. As to the kind of experiment: In vivo antitumor efficacy in nude mice by injecting a dose of 25 mg/kg, as HCl salt in saline solution, perorally and the total drug exposure was determined. More on the design: dose 25 mg/kg, route oral. The following applies: po. Type of data set: ADME, organism-based.
The nature of data set [12]: In vivo antitumor efficacy in nude mice by injecting a dose of 25 mg/kg, as HCl salt in solution, iv and the serum half-life was determined. Type of data set: ADME, organism-based. Also noted: dose 25 mg/kg, route intravenous. The following applies: mouse.
Data set [13] in a line: In vivo antitumor efficacy in cynomolgus monkeys by injecting a dose of 25 mg/kg, as HCl salt in saline solution, perorally and the maximum drug concentration was determined. Type of data set: ADME, organism-based, Macaca fascicularis. Also noted: dose 25 mg/kg, route oral. The following applies: cynomolgus monkey, po. In a few lines: as §2
The nature of data set [14]: In vivo antitumor efficacy in nude mice by injecting a dose of 25 mg/kg, as HCl salt in saline solution, perorally and the total drug exposure was determined (0-24hr). Type of data set: ADME, organism-based. More on the design: time < 24 hr, dose 25 mg/kg, route oral. The following applies: mouse, po.
The test system of data set [15] is Mus musculus. The data set can be described thus: In vivo antitumor efficacy in nude mice by injecting a dose of 25 mg/kg, as HCl salt in saline solution, perorally and the duration of action was reported. Type of data set: ADME, organism-based. Also noted: dose 25 mg/kg, route oral. The following applies: po.
The nature of data set [16]: In vivo antitumor efficacy in nude mice by injecting a dose of 25 mg/kg, as HCl salt in saline solution, iv and the total drug exposure was determined. (0-24hr). The following applies: mouse. Type of data set: ADME, organism-based. Also noted: time < 24 hr, dose 25 mg/kg, route intravenous.
Data set [17] is described as follows: In vivo antitumor efficacy in cynomolgus monkeys by injecting a dose of 10 mg/kg, as HCl salt in saline solution, perorally and the total drug exposure was determined (0-8 hr). Type of data set: ADME, organism-based, Macaca fascicularis. More on the design: time < 8 hr, dose 10 mg/kg, route oral. The following applies: cynomolgus monkey, po. In a few lines: as §2

Data set [18] can be described thus: In vivo antitumor efficacy in cynomolgus monkeys by injecting a dose of 5 mg/kg, as HCl salt in saline solution, intravenously and the total drug exposure was determined (0-8 hr). Type of data set: ADME, organism-based, Macaca fascicularis. Also noted: time < 8 hr, dose 5 mg/kg, route intravenous. The following applies: cynomolgus monkey, iv. In a few lines: as §1

Data set [19] can be described thus: In vivo antitumor efficacy in cynomolgus monkeys by injecting a dose of 5 mg/kg, as HCl salt in saline solution, iv and the serum half-life was determined. Type of data set: ADME, organism-based, Macaca fascicularis. More on the design: dose 5 mg/kg, route intravenous. The following applies: cynomolgus monkey. In a few lines: as §1
Data set [20] is described as follows: Bioavailability in cynomolgus monkey (dose 5 mg/kg i.v.). Type of data set: ADME, organism-based, Macaca fascicularis. The following applies: in vivo, iv. In a few lines: as §2
Data set [21] is described as follows: In vivo antitumor efficacy in nude mice by injecting a dose of 25 mg/kg, micronized free base in 20% HPbetaCD, iv and the total drug exposure was determined. (0-24hr). The following applies: mouse. Type of data set: ADME, organism-based. More on the design: time < 24 hr, dose 25 mg/kg, route intravenous.
The nature of data set [22]: In vivo antitumor efficacy in cynomolgus monkeys by injecting a dose of 5 mg/kg, as HCl salt in saline solution, perorally and the maximum drug concentration was determined. Type of data set: ADME, organism-based, Macaca fascicularis. Also noted: dose 5 mg/kg, route oral. The following applies: cynomolgus monkey, po. The method in brief: as §1
A short description of data set [23]: as §3. Type of data set: ADME, organism-based. Also noted: dose 25 mg/kg, route oral. The following applies: mouse. The source holds these as a separate data set.
The nature of data set [24]: In vivo antitumor efficacy in cynomolgus monkeys by injecting a dose of 10 mg/kg, as HCl salt in saline solution, perorally and the maximum drug concentration was determined. Type of data set: ADME, organism-based, Macaca fascicularis. Also noted: dose 10 mg/kg, route oral. The following applies: cynomolgus monkey, po. The method in brief:
as §1

Data set [25] can be described thus: In vivo antitumor efficacy in nude mice by injecting a dose of 25 mg/kg, micronized free base in 20% HPbetaCD, perorally and the total drug exposure was determined (0-24hr). Type of data set: ADME, organism-based. More on the design: time < 24 hr, dose 25 mg/kg, route oral. The following applies: mouse, po.
The nature of data set [26]: In vivo antitumor efficacy in nude mice by injecting a dose of 25 mg/kg, micronized free base in 20% HPbetaCD, iv and the serum half-life was determined. Type of data set: ADME, organism-based. The following applies: mouse. More on the design: dose 25 mg/kg, route intravenous.
Data set [27] in a line: In vivo antitumor efficacy in cynomolgus monkeys by injecting a dose of 5 mg/kg, as HCl salt in saline solution, perorally and the total drug exposure was determined (0-8 hr). Type of data set: ADME, organism-based, Macaca fascicularis. Also noted: time < 8 hr, dose 5 mg/kg, route oral. The following applies: cynomolgus monkey, po. In a few lines:
as §1

The nature of data set [28]: Oral bioavailability in nude mice. Type of data set: ADME, organism-based. The following applies: mouse, in vivo, read-out: Bioavailabiility.

Structures are written as SMILES. Some results are limits rather than exact numbers.

As a reminder, the IC50 is the point on the concentration scale where inhibition reaches its midpoint. As usually defined, the Cmax is the peak of the concentration-time curve. The half-life is the time in which the quantity being followed falls by half. Take `CN1CCC(CC(=O)N2CCN(C3c4ccc(Cl)cc4CCc4cc(Br)cnc43)CC2)CC1` (stereo unspecified): the AUC came out at 18.4 uh ml-1 in the data set on Mus musculus [1], 32900 ng·h/mL in [5] and 39 uh ml-1 with Mus musculus [11]. For the same molecule, the values for the bioavailability in data set [2] and in [4] were 100% and 45%, respectively. The AUC at 8 h in data set [3] is 37200 ng·h/mL. In [6], this molecule came in with an IC50 greater than 38 µM. Moreover, the AUC at 24 h in [7] was 40600 ng·h/mL. Moreover, the figures for the Cmax in [8], in data set [10] and in data set [13] were 30 µM, 4 µM and 1.5 µM, respectively. Further, the half-life in data set [9] was 8.5 h; in data set [12] it was 8.3 h. In the data set on Cynomolgus monkey, the “Time above IC50” value came to 72 h.
The molecule `CN1CCCC(CC(=O)N2CCN(C3c4ccc(Cl)cc4CCc4cc(Br)cnc43)CC2)C1` (stereo unspecified) registered a bioavailability in [2] of 100%. For the same molecule, the AUC at 24 h was found to be 17000 ng·h/mL in data set [14] and 14900 ng·h/mL in [16]. The IC50 in data set [6] is greater than 38 µM. The Cmax in data set [8] turned out to be 2 µM. Also, the half-life in data set [9] was 5.7 h. Also, the “Time above IC50” value in the data set on Mus musculus [15] was 24 h.
For `NC(=O)N1CCC(CC(=O)N2CCN(C3c4ccc(Cl)cc4CCc4cc(Br)cnc43)CC2)CC1` (stereo unspecified), the AUC at 8 h in [17] is 12700 ng·h/mL; in data set [18], 12300 ng·h/mL; in data set [27], 4270 ng·h/mL. Also, the values for the bioavailability in data set [2], in data set [20] and in [28] were 100%, 35% and 96.6%, respectively. Moreover, the results for the half-life in data set [19], in data set [9] and in data set [26] were 2.4 h, 1.2 h and 1.5 h, respectively. For the same molecule, the AUC at 24 h in [14] came out at 70800 ng·h/mL; in data set [21], 57200 ng·h/mL; in data set [25], 55200 ng·h/mL; in data set [16] it was 33900 ng·h/mL. The IC50 in data set [6] is greater than 35 µM. The Cmax is 38.8 µM in data set [8], 0.5 µM in data set [22], 71.1 µM in data set [23] and 2 µM in [24]. Besides, the “Time above IC50” value is 8 h in the data set with Mus musculus [15] and 24 h with Cynomolgus monkey.
